Screening results: PubChem BioAssay, several laboratories
Most compounds without a hit are left out; they make up all but 5.5% or so of the library.
STAT3 act – STAT3 signaling activation; U3A cells, IL-6 STAT3-luciferase reporter, luminescence; 100% = signal with IL-6 EC80 alone; activation (% of control), % at 5.6 µM; hit rate 0.91% among 190,000;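 active means activation above the screen-wide mean of compound activation plus 3 SD, cut at about 130% in these data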;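 further: 0% = background luminescence of wells with medium and substrate only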
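Material: human U3A cells carrying STAT3-luciferase construct. Measured by: reporter luminescence signal. Timing: compound 1 h, then IL-6 6 h at 37 °C.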
STAT1 inh – inhibitors of IFN-gamma induced STAT1 signaling. NIH 3T3 STAT1-luciferase reporter, luminescence. hit rate 0.35% among 200,000. AID 920. inhibition, % at 5.5 µM;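 active means inhibition above a set limit, the mean inhibition across all tested compounds plus 3 SD, cut at about 34% in these data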;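 further: 0% = IFN-gamma with DMSO and 100% = IFN-gamma with 300 µM nifuroxazide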
KCC2 mod – KCC2 (human) Cl- transport modulation; Q9H2X9; KCC2 cells, thallium flux FluoZin-2 fluorescence; B-score of Tl+ flux slope (higher = more flux/activation; lower = inhibition) at 10 µM; hit rate 2.2% among 190,000; AID 1456;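 active means thallium flux slope and its plate-corrected score both differing from the plate sample mean at a set confidence after two filtering rounds, in either direction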;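 further: slope of fluorescence scaled to starting intensity during 10 to 20 s after thallium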
Target sequence (Q9H2X9 whole entry, looked up): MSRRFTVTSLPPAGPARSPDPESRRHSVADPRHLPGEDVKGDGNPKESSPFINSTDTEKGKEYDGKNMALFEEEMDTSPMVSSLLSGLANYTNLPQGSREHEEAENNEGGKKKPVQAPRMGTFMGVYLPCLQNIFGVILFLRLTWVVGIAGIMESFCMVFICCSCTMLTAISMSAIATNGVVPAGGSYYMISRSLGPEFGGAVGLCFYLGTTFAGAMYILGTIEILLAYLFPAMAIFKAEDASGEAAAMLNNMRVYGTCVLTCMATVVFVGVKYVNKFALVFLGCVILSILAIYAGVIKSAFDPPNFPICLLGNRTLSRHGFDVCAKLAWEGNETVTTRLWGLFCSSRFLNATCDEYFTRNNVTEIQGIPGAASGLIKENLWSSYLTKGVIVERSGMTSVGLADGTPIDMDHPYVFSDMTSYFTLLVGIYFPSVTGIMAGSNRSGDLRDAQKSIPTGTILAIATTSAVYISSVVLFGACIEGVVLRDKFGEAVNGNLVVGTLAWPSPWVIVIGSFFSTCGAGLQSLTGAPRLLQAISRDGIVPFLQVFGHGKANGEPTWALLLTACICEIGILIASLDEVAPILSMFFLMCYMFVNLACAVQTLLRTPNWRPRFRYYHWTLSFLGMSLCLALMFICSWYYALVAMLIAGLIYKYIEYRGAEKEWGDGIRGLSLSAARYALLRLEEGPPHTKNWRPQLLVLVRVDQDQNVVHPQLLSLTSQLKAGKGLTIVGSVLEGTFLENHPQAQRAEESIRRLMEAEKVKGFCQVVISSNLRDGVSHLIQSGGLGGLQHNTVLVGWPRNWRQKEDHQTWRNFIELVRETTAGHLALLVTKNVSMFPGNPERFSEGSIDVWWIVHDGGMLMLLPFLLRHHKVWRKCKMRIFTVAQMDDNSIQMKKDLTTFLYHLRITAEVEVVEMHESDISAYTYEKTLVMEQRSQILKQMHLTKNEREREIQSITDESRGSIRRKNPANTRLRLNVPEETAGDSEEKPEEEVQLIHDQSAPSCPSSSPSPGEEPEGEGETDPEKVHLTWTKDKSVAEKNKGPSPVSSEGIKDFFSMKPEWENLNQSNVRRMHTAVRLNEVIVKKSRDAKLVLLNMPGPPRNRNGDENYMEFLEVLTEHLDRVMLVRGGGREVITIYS
STAT3 inh – STAT3 signaling inhibition; U3A cells, IL-6 STAT3-luciferase reporter, luminescence; host cell line lacks STAT1; inhibition, % at 5.5 µM; hit rate 0.89% among 190,000; AID 862;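 active means inhibition above the mean inhibition across all screened compounds plus 3 SD, cut at about 44% in these data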;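 further: 0% = DMSO only wells and 100% = 100 µM nifuroxazide control wells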
HSV replic up – increases HSV replication in cells | AID 1956 | HSV replication augmentation in cells, fold increase | maximum fold increase | hit rate 0.005% among 220,000; in the data active means maximum fold increase above about 1.5; tested in PC3 cells
STAT1 activator – increases IFN-gamma driven STAT1 reporter signal. NIH 3T3 STAT1-luciferase reporter, luminescence; 100% = IFN-gamma alone, no compound. activation (% of control), % at 5.5 µM. hit rate 2.6% among 200,000. AID 932;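 active means activation above the screen-wide mean activation plus 3 SD, cut at about 130% in these data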;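 further: raw ratio to IFN-gamma control signal so 100% means no change and 0% no light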
* marks the source's active call; other numbers are inactive results.

For Cc1cccc2nc(=S)n(C(=O)c3ccco3)n12 the results were STAT3 act 134*, STAT1 inh -106, STAT3 inh -32, HSV replic up inactive and STAT1 activator 197*.
Screening CS/C(N)=N/N=C/c1ccc([N+](=O)[O-])cc1 returned STAT3 act 104, STAT1 inh -35, KCC2 mod -0.88, STAT3 inh -4, HSV replic up inactive and STAT1 activator 131*.
Screening COc1cc(/C=N/NC(=S)NC2CC3CC2C2C=CCC32)ccc1O (stereo unspecified) returned KCC2 mod 0.31 and HSV replic up inactive.
`Cc1csc(NC(=O)CCCc2cccs2)n1` gave STAT3 act 102, STAT1 inh -16, KCC2 mod -0.41, STAT3 inh 2, HSV replic up inactive and STAT1 activator 114.
Cc1ccc2c(c1)nnn2C1CCN(C(=O)C2CCCCC2)CC1 was read as STAT3 act 98, STAT1 inh 0, KCC2 mod 0.3, STAT3 inh 9, HSV replic up inactive and STAT1 activator 100.
`Clc1ccccc1-c1nc(-c2cccnc2)no1` gave STAT3 act 120, STAT1 inh -31, KCC2 mod 1.7, STAT3 inh -21, HSV replic up inactive and STAT1 activator 129*.
For Cc1[nH]n(-c2nc(-c3cccc([N+](=O)[O-])c3)cs2)c(=O)c1C the results were STAT3 act 100, STAT1 inh -14, STAT3 inh 1, HSV replic up inactive and STAT1 activator 112.
`CCSc1ncc(/C=N/Nc2ccc(Cl)cc2)n1C` gave STAT3 act 150*, STAT1 inh -66, KCC2 mod -0.83, STAT3 inh -52, HSV replic up inactive and STAT1 activator 160*.
`Nc1c(C(=O)c2ccccc2O)cnn1-c1ccc(S(=O)(=O)N2CCOCC2)cc1[N+](=O)[O-]` gave STAT3 act 101, STAT1 inh 4, KCC2 mod -1.1, STAT3 inh 6, HSV replic up inactive and STAT1 activator 95.
`CC1CC(C)CN(C(=O)CSc2nc(N)cc(=O)[nH]2)C1` (stereo unspecified) gave STAT3 act 96, STAT1 inh 6, KCC2 mod 0.14, STAT3 inh 5, HSV replic up inactive and STAT1 activator 95.
`CCOc1ccc(OCc2ccc(C(=O)N3CCOCC3)cc2)cc1` gave STAT3 act 99, STAT1 inh -11, KCC2 mod -0.44, STAT3 inh 4, HSV replic up inactive and STAT1 activator 101.
For COc1ccc(C)cc1NC(=O)C(=O)NNC(=O)COc1ccc(Cl)cc1 the results were STAT3 act 93, STAT1 inh -2, KCC2 mod 78*, STAT3 inh 16, HSV replic up inactive and STAT1 activator 102.
O=C(Cn1cnc2ccccc2c1=O)c1ccc(Br)cc1 was read as STAT3 act 89, STAT1 inh -51, KCC2 mod -1.4, STAT3 inh 18, HSV replic up inactive and STAT1 activator 144*.
`O=C(CNC(=O)c1ccccc1C(=O)O)c1ccccc1` gave STAT3 act 89, STAT1 inh -33, KCC2 mod 0.3, STAT3 inh 16, HSV replic up inactive and STAT1 activator 130*.
For Cc1cc(C)c2[nH]c(O)c(N=NC(=S)NCC3CCCO3)c2c1 (stereo unspecified) the results were STAT3 act 101, STAT1 inh -6, KCC2 mod 0.85, STAT3 inh 0, HSV replic up inactive and STAT1 activator 105.
S=C(NCCc1ccccc1)Nc1ccccn1 was read as STAT3 act 110, STAT1 inh -37, KCC2 mod -0.012, STAT3 inh -7, HSV replic up inactive and STAT1 activator 133*.
Screening COc1cccc(C(=O)Nc2ccc(C)cc2)c1 returned STAT3 act 86, STAT1 inh -37, STAT3 inh 21, HSV replic up inactive and STAT1 activator 134*.
`CC1CCc2c(C(=O)Nc3ccc(OC(F)(F)F)cc3)csc2C1` (stereo unspecified) gave STAT3 act 93, STAT1 inh 1, KCC2 mod 0.45, STAT3 inh 7 and STAT1 activator 100.
Cc1cc(/C=c2/sc3nc4ccccc4n3c2=O)c(C)n1-c1ccccn1 was read as STAT3 act 13, STAT1 inh 86*, STAT3 inh 104*, HSV replic up inactive and STAT1 activator 23.
Screening COc1cccc(C(=O)Nc2cccc(C(C)=O)c2)c1 returned STAT3 act 104, STAT1 inh -21, KCC2 mod 0.26, STAT3 inh -5, HSV replic up inactive and STAT1 activator 118.
For O=C(Nc1nnc(-c2cccs2)s1)c1cccc(F)c1 the results were STAT3 act 106, STAT1 inh -39, KCC2 mod -0.08, STAT3 inh -5, HSV replic up inactive and STAT1 activator 134*.
COc1ccc(Br)cc1CSC(=N)N was read as STAT3 act 89, STAT1 inh 12, KCC2 mod 0.99, STAT3 inh 17, HSV replic up inactive and STAT1 activator 88.
For O=[N+]([O-])c1cc(/C=N/O)ccc1Oc1ccccc1Cl the results were STAT3 act 122, STAT1 inh -37, KCC2 mod -0.75, STAT3 inh -15, HSV replic up inactive and STAT1 activator 131*.
For CCN(Cc1ccccc1)c1ccc(N=Nc2nn(C)c(C)c2[N+](=O)[O-])cc1 the results were STAT3 act 102, STAT1 inh -36, KCC2 mod -1.1, STAT3 inh -8, HSV replic up inactive and STAT1 activator 133*.
Cc1ccc(Nc2nc(-c3ccc(O)c(O)c3)cs2)nc1 was read as STAT3 act 85, STAT1 inh -42, KCC2 mod 0.61, STAT3 inh 21, HSV replic up inactive and STAT1 activator 136*.
`Cc1ccc(/C=N/NC(=O)c2c[nH]c3ccccc23)s1` gave STAT3 act 119, STAT1 inh -51, STAT3 inh -18, HSV replic up inactive and STAT1 activator 146*.
`CCOC(=O)/C(C(C)=O)=C1\OC(=O)c2ccccc21` gave STAT3 act 101, STAT1 inh 5, STAT3 inh 1, HSV replic up inactive and STAT1 activator 96.
CC(C)Cn1c(SCC(=O)N2CCCc3ccccc32)nc2ccccc2c1=O was read as HSV replic up inactive.
`CC1=C/C(=N\NC(=S)Nc2cccnc2)CC(C)(C)C1` gave STAT3 act 106, STAT1 inh -36, KCC2 mod 16*, STAT3 inh -8, HSV replic up inactive and STAT1 activator 134*.
